Test results from ChEMBL document CHEMBL1147663, “Structure-activity relationships of bifunctional peptides based on overlapping pharmacophores at opioid and cholecystokinin receptors” (J Med Chem, 2006).
pEC50, pIC50, pKi: −log10 of the molar value. Active and inactive are the calls of the source. The calls are words filed in the database; no cut-off is given here. Where a SMILES comes first, the peptide text is derived from it. [ ]: non-standard residue; d: D form. NMeNle = CCCC[C@H](NC)C(=O)O

How the values were obtained:
[1] = biological target: T1, Delta-type opioid receptor (Homo sapiens, UniProt P41143); test: Activity against [35S]GTP-gamma-S binding to human delta opioid receptor expressed in HN9.10 cells; assay type: functional, cell-based
Procedure, shortened: (§1)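 Membranes (10 μg) from HN9.10 cells stably expressing hDOR or rMOR; various drug concentrations in duplicate or triplicate, 90 min at 30 °C in HEPES pH 7.4 with GDP, MgCl2, NaCl, 0.1 nM [35S]GTPγS; filtration, scintillation counting.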

[2] = biological target: Delta-type opioid receptor (Mus musculus, UniProt P32300); test: Agonist activity at delta opioid receptor assessed as inhibition of electrically stimulated ICR mouse vas deferens contraction; assay type: functional, tissue-based
Procedure, shortened: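 Vas deferens from male ICR mice, in 20 mL baths at 0.5 g tension, Mg-free oxygenated Krebs, 37 °C; electrical stimulation 0.1 Hz, 2.0 ms pulses, supramaximal voltage. Cumulative addition to maximal inhibition; integrity checked with 10 nM DPDPE. IC50 by Hill-equation nonlinear least-squares fit, at least four tissues.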

[3] = biological target: T2, Mu-type opioid receptor (Rattus norvegicus, UniProt P33535); test: (§2) Activity against [35S]GTP-gamma-S binding to rat mu opioid receptor expressed in HN9.10 cells; assay type: functional, cell-based; procedure, shortened: as §1
[4] = biological target: Mu-type opioid receptor (Rattus norvegicus) (UniProt P33535); test: as §2; assay type: functional, cell-based; procedure, shortened: as §1
[5] = biological target: Mu-type opioid receptor (Cavia porcellus, UniProt P97266); test: Agonist activity at mu opioid receptor assessed as inhibition of electrically stimulated Hartley guinea pig ileum contraction; assay type: functional, tissue-based
Procedure, shortened: (§3)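 Longitudinal muscle–myenteric plexus strips from male Hartley guinea pig ileum, 1 g tension, oxygenated Krebs at 37 °C; 0.1 Hz, 0.4 ms supramaximal stimulation. […] Integrity checked with 10 nM PL-017. Hill-equation fit, at least four tissues.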

[6] = biological target: T3, Gastrin/cholecystokinin type B receptor (Homo sapiens, UniProt P32239); test: Antagonist activity at CCK2 receptor expressed in HEK293 cells assessed as accumulation of [3H]inositol phosphates by PI assay; assay type: functional, cell-based
T3 sequence (P32239 whole entry): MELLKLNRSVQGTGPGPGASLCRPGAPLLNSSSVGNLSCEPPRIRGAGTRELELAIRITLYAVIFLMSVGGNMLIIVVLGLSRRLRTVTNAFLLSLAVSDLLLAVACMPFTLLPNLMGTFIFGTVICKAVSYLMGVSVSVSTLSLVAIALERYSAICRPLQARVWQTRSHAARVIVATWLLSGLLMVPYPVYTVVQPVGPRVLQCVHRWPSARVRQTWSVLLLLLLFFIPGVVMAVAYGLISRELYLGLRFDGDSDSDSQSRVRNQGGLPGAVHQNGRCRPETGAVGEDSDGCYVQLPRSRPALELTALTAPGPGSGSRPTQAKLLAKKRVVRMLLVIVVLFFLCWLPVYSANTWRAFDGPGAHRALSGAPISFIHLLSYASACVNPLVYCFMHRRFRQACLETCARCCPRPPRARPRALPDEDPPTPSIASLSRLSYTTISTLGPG

[7] = biological target: T4, Cholecystokinin receptor type A (Homo sapiens, UniProt P32238); test: Displacement of [125I]CCK-8(SO3) from human CCK1 receptor expressed in HEK293 cells; assay type: cell-based
T4 sequence (P32238 whole entry): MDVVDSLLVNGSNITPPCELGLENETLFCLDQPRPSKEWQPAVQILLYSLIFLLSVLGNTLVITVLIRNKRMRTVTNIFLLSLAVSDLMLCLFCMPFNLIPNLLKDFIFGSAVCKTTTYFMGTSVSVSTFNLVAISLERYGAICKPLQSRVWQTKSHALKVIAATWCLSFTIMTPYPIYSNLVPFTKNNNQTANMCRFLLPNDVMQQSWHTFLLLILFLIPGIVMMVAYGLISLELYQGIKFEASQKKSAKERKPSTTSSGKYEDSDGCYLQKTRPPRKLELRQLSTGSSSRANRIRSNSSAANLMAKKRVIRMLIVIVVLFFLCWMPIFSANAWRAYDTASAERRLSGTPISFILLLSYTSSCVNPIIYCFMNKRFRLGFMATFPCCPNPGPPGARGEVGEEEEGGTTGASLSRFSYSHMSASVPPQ

[8] = biological target: T3, Gastrin/cholecystokinin type B receptor; test: Displacement of [125I]CCK-8(SO3) from human CCK2 receptor expressed in HEK293 cells; assay type: cell-based
[9] = biological target: T1, Delta-type opioid receptor; test: Displacement of [3H]DPDPE from human delta opioid receptor expressed in HN9.10 cells; assay type: cell-based
Procedure, shortened: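 HN9.10 cell membranes (50 μg) expressing hDOR, 10 test concentrations with 1.0 nM [3H]DPDPE in 50 mM Tris pH 7.4 with peptidase inhibitors and BSA, 3 h at 25 °C, duplicates; filtration, scintillation counting. Nonspecific with 10 μM naloxone. Ki by Cheng–Prusoff.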

[10] = biological target: T2, Mu-type opioid receptor; test: Displacement of [3H]DAMGO from rat mu opioid receptor expressed in HN9.10 cells; assay type: cell-based
Procedure, shortened: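 HN9.10 cell membranes (50 μg) expressing rMOR, 10 test concentrations with 1.0 nM [3H]DAMGO in 50 mM Tris pH 7.4 with peptidase inhibitors and BSA, 3 h at 25 °C, duplicates; filtration, scintillation counting. Nonspecific with 10 μM naloxone. Ki by Cheng–Prusoff.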

[11] = biological target: T5, Cholecystokinin receptor type A (Homo sapiens) (UniProt P32238); details: HEK293
T5 sequence (whole entry): T4 sequence (P32238 whole entry)

[12] = biological target: Mu-type opioid receptor (Cavia porcellus) (UniProt P97266); test: Agonist activity at mu opioid receptor assessed as inhibition of electrically stimulated Hartley guinea pig ileum contraction at 1 uM; assay type: functional, tissue-based; procedure, shortened: as §3
Chain of Mu-type opioid receptor (Cavia porcellus) (P97266 whole entry): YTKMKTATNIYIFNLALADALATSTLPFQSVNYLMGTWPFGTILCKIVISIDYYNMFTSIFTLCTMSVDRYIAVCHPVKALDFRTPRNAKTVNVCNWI

Chain of Mu-type opioid receptor (Cavia porcellus, UniProt P97266) (P97266 whole entry): as above
T2 sequence (P33535 whole entry): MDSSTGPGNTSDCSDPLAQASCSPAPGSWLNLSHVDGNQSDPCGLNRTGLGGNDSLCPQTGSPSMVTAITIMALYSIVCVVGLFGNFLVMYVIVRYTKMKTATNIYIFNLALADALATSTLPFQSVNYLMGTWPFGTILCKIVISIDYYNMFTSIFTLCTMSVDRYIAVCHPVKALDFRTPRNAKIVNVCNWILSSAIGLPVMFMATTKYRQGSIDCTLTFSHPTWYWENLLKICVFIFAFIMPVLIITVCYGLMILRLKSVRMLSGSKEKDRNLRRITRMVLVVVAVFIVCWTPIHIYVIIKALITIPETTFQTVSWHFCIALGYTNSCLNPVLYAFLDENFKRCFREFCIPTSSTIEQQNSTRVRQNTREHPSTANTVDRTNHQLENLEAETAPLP
Chain of Mu-type opioid receptor (Rattus norvegicus) (P33535 whole entry): as above
T1 sequence (P41143 whole entry): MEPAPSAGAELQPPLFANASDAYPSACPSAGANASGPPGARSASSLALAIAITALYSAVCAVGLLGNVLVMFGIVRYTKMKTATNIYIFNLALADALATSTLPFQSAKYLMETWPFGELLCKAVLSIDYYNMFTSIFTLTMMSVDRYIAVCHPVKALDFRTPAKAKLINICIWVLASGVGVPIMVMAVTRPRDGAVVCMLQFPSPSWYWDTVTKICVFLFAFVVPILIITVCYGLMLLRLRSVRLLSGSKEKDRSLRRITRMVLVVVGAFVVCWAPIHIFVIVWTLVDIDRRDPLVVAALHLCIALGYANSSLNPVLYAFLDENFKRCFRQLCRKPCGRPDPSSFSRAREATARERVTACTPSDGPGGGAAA
Chain of Delta-type opioid receptor (Mus musculus, UniProt P32300) (P32300 whole entry): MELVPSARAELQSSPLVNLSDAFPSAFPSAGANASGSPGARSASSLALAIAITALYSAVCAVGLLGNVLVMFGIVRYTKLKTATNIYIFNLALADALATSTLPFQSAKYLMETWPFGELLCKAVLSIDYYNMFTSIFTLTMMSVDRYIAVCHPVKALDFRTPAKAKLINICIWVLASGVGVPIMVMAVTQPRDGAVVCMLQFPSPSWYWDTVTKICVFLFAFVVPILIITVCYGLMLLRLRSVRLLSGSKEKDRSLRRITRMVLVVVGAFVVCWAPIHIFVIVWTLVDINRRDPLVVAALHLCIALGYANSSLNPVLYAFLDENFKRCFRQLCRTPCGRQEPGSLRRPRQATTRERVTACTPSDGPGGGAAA

| Compound | pEC50 [1] | Emax [1] [%] | pIC50 [2] | pEC50 [3] | Emax [4] [%] | pIC50 [5] | pEC50 [6] | pIC50 [7] | pKi [7] | pIC50 [8] | pKi [8] | pIC50 [9] | pKi [9] | pIC50 [10] | pKi [10] | Log EC50 [11] | inhibition [12] [%] |
| --- | --- | --- | --- | --- | --- | --- | --- | --- | --- | --- | --- | --- | --- | --- | --- | --- | --- |
| CCCC[C@@H](C(=O)N[C@@H](CC(=O)O)C(=O)N[C@@H](Cc1ccccc1)C(N)=O)N(C)C(=O)[C@H](Cc1c[nH]c2ccccc12)NC(=O)CNC(=O)[C@@H](C)NC(=O)[C@@H](N)Cc1ccc(O)cc1 | 6.92 | 270 | 7.18 | 7.74 | 73 | 6.33 | 8.34 | 5.29 | 5.29 | 8.79 | 8.80 | 8.28 | 8.66 | 7.05 | 7.41 |  |  |
| CCCC[C@@H](C(=O)N[C@@H](CC(=O)O)C(=O)N[C@@H](Cc1ccccc1)C(N)=O)N(C)C(=O)[C@H](Cc1c[nH]c2ccccc12)NC(=O)CNC(=O)[C@@H](Cc1ccccc1)NC(=O)[C@@H](N)Cc1ccc(O)cc1 | 8.60 | 84 | 7.19 | 7.66 | 300 | 7.00 | 7.80 | 5.44 | 5.44 | 7.82 | 7.82 | 7.73 | 9.00 | 6.61 | 7.00 |  |  |
| CCCC[C@@H](C(=O)N[C@@H](CC(=O)O)C(=O)N[C@@H](Cc1ccccc1)C(N)=O)N(C)C(=O)[C@H](Cc1c[nH]c2ccccc12)NC(=O)CNC(=O)CNC(=O)[C@@H](N)Cc1ccc(O)cc1 (H-YGGW[NMeNle]DF-NH2) | 7.12 | 68 | 6.66 | 8.70 | 100 | 5.38 | 7.49 |  |  | 8.32 | 8.32 | 6.70 | 7.07 | 6.26 | 6.62 | inactive |  |
| CCCC[C@@H](C(=O)N[C@@H](CC(=O)O)C(=O)N[C@@H](Cc1ccccc1)C(N)=O)N(C)C(=O)[C@H](Cc1c[nH]c2ccccc12)NC(=O)CNC(=O)[C@H]1CCCN1C(=O)[C@@H](N)Cc1ccc(O)cc1 | 6.05 | 110 | 6.05 | 6.05 | 210 |  | 7.44 | 4.98 | < 5.00 | 8.57 | 8.57 | 6.70 | 7.07 | 5.22 | 5.59 |  | 13 |
| CCCC[C@@H](NC(=O)[C@@H](N)Cc1ccc(O)cc1)C(=O)NCC(=O)N[C@@H](Cc1c[nH]c2ccccc12)C(=O)N(C)[C@@H](CCCC)C(=O)N[C@@H](CC(=O)O)C(=O)N[C@@H](Cc1ccccc1)C(N)=O | 7.82 | 150 | 8.05 | 6.96 | 70 | 7.32 | 7.72 |  |  | 8.42 | 8.42 | 8.33 | 8.70 | 7.23 | 7.60 |  |  |
| CCCC[C@@H](C(=O)N[C@@H](CC(=O)O)C(=O)N[C@@H](Cc1ccccc1)C(N)=O)N(C)C(=O)[C@@H](Cc1c[nH]c2ccccc12)NC(=O)CNC(=O)[C@@H](C)NC(=O)[C@@H](N)Cc1ccc(O)cc1 | 7.64 | 56 | 7.20 | 7.42 | 44 | 6.82 | 8.18 | 6.50 | 6.49 | 8.81 | 8.82 | 8.46 | 8.82 | 7.30 | 7.66 |  |  |
